Test system: not listed separately
Assay: Indirect antitumor effect was measured as cytotoxicity against human monocytes; not detected
Format: functional
Details: not given
Method in brief: (§1)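 Adherent human PBMC (Ficoll isolation, 2 h adherence, washed) pretreated 24 h with 25, 50, 100 μM in RPMI 1640/5% FCS, triplicate wells. Medium removed, C13* cells (2 × 10^3/well) cocultured 24 h, read by MTT. Three experiments; IC50 by Litchfield–Wilcoxon.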

Compound	IC50
COc1c(-c2ccc(C)cc2)oc2c(CC(=O)O)cccc2c1=O	not detected
COc1cccc(-c2oc3c(CC(=O)O)cccc3c(=O)c2OC)c1	not detected
CCOc1c(-c2ccccc2)oc2c(CC(=O)O)cccc2c1=O	not detected
CC(C)Oc1c(-c2ccccc2)oc2c(CC(=O)O)cccc2c1=O	not detected
O=C(O)Cc1cccc2c(=O)cc(-c3ccccc3)oc12 [MITOFLAXONE]	not detected
COc1c(-c2ccccc2Cl)oc2c(CC(=O)O)cccc2c1=O	not detected

Test system: not listed separately
Assay: cPotency ratio was determined against macrophages; more potent
Format: functional
Details: not given
Method in brief: (§2)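 Ratio of reference IC50 (FAA or DMXAA) to analogue IC50 in the effector-cell coculture assay: mouse peritoneal macrophages or adherent human PBMC pretreated 24 h with drug, then C13* target cells added for 24 h, lysis by MTT. IC50 and ratios by Litchfield–Wilcoxon; three experiments in triplicate.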

Compound	Potency ratio
COc1c(-c2ccc(Cl)cc2)oc2c(CC(=O)O)cccc2c1=O	2.8

Test system: LoVo
Assay: In vitro cytotoxicity against the selected tumor cell line LoVoR arising from human colon adenocarcinoma was determined
Format: functional, cell-based
Details: not given

Compound	IC50
COc1c(-c2cccc(C(F)(F)F)c2)oc2c(CC(=O)O)cccc2c1=O	532 µM
COc1c(-c2ccc(C)cc2)oc2c(CC(=O)O)cccc2c1=O	570 µM
COc1cccc(-c2oc3c(CC(=O)O)cccc3c(=O)c2OC)c1	514 µM
CC(C)Oc1c(-c2ccccc2)oc2c(CC(=O)O)cccc2c1=O	407 µM
O=C(O)Cc1cccc2c(=O)cc(-c3ccccc3)oc12 [MITOFLAXONE]	378 µM
COc1c(-c2ccccc2Cl)oc2c(CC(=O)O)cccc2c1=O	780 µM

Test system: not listed separately
Assay: Potency ratio was determined against human monocytes versus DMXAA (Dimethylxanthenone-4-acetic acid)
Format: functional
Details: not given
Method in brief: as §2

Compound	Potency ratio
COc1c(-c2ccc(Cl)cc2)oc2c(CC(=O)O)cccc2c1=O	1.3

Test system: 2008
Assay: Direct cytotoxicity against the selected tumor cell line 2008 was determined especially on ovarian adenocarcinoma derived cells; not detected
Format: functional, cell-based, Homo sapiens
Details: not given

Compound	IC50
COc1c(-c2cccc(C(F)(F)F)c2)oc2c(CC(=O)O)cccc2c1=O	not detected
COc1c(-c2ccc(C)cc2)oc2c(CC(=O)O)cccc2c1=O	not detected
COc1c(-c2ccc(Cl)cc2)oc2c(CC(=O)O)cccc2c1=O	not detected
COc1cccc(-c2oc3c(CC(=O)O)cccc3c(=O)c2OC)c1	not detected
CCOc1c(-c2ccccc2)oc2c(CC(=O)O)cccc2c1=O	not detected
CC(C)Oc1c(-c2ccccc2)oc2c(CC(=O)O)cccc2c1=O	not detected
COc1c(-c2ccccc2Cl)oc2c(CC(=O)O)cccc2c1=O	not detected

Test system: LoVo
Assay: In vitro cytotoxicity against the selected tumor cell line LoVoS arising from human colon adenocarcinoma was determined; not detected
Format: functional, cell-based
Details: not given

Compound	IC50
COc1c(-c2cccc(C(F)(F)F)c2)oc2c(CC(=O)O)cccc2c1=O	not detected
COc1c(-c2ccc(Cl)cc2)oc2c(CC(=O)O)cccc2c1=O	not detected

Species on record: Mus musculus
Assay: Indirect antitumor effect was measured as cytotoxicity with murine macrophages pretreated with compounds
Format: functional
Details: not given
Method in brief: (§3)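 Resident mouse peritoneal macrophages (heparinised PBS lavage, 2 h adherence) plated at 1 × 10^4 cells/well with a range of drug concentrations, triplicate wells, 24 h. Medium removed, C13* cells (2 × 10^3/well) added, cocultured 24 h. Lysis by MTT; specific cytotoxicity = [OD(macrophages+C13*) − OD(macrophages)]/OD(C13*). Three experiments; IC50 by Litchfield–Wilcoxon.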

Compound	IC50
COc1c(-c2ccc(C)cc2)oc2c(CC(=O)O)cccc2c1=O	164 µM
COc1c(-c2ccc(Cl)cc2)oc2c(CC(=O)O)cccc2c1=O	293 µM
COc1cccc(-c2oc3c(CC(=O)O)cccc3c(=O)c2OC)c1	182 µM
CCOc1c(-c2ccccc2)oc2c(CC(=O)O)cccc2c1=O	431 µM
CC(C)Oc1c(-c2ccccc2)oc2c(CC(=O)O)cccc2c1=O	225 µM
O=C(O)Cc1cccc2c(=O)cc(-c3ccccc3)oc12 [MITOFLAXONE]	285 µM
COc1c(-c2ccccc2Cl)oc2c(CC(=O)O)cccc2c1=O	284 µM

Test system: not listed separately
Assay: Potency ratio was determined against human monocytes versus DMXAA (Dimethylxanthenone-4-acetic acid); more potent
Format: functional
Details: not given
Method in brief: as §2

Compound	Potency ratio
COc1c(-c2cccc(C(F)(F)F)c2)oc2c(CC(=O)O)cccc2c1=O	7.3

Test system: not listed separately
Assay: Potency ratio was determined against C13 cell line versus FAA (Flavone acetic acid); less potent
Format: functional
Details: not given
Method in brief: (§4)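 Ratio IC50(FAA)/IC50(analogue) from direct 24 h MTT cytotoxicity on the named line (LoVo S, LoVo R, 2008 or C13*), concentrations up to 500 μM. IC50 values and 95% confidence limits by Litchfield–Wilcoxon method; three experiments in triplicate.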

Compound	Potency ratio
COc1c(-c2ccc(C)cc2)oc2c(CC(=O)O)cccc2c1=O	0.3
COc1c(-c2ccc(Cl)cc2)oc2c(CC(=O)O)cccc2c1=O	0.7

Test system: not listed separately
Assay: Potency ratio was determined against LoVoR versus FAA (Flavone acetic acid)
Format: functional
Details: not given
Method in brief: as §4

Compound	Potency ratio
COc1c(-c2cccc(C(F)(F)F)c2)oc2c(CC(=O)O)cccc2c1=O	0.7
COc1c(-c2ccc(C)cc2)oc2c(CC(=O)O)cccc2c1=O	0.7
CC(C)Oc1c(-c2ccccc2)oc2c(CC(=O)O)cccc2c1=O	0.9
O=C(O)Cc1cccc2c(=O)cc(-c3ccccc3)oc12 [MITOFLAXONE]	0.6

Test system: not listed separately
Assay: Potency ratio was determined against LoVoR versus FAA (Flavone acetic acid); less potent
Format: functional
Details: not given
Method in brief: as §4

Compound	Potency ratio
COc1cccc(-c2oc3c(CC(=O)O)cccc3c(=O)c2OC)c1	0.7
COc1c(-c2ccccc2Cl)oc2c(CC(=O)O)cccc2c1=O	0.5

Test system: not listed separately
Assay: Potency ratio was determined against LoVoS versus FAA (Flavone acetic acid)
Format: functional
Details: not given
Method in brief: as §4

Compound	Potency ratio
COc1c(-c2ccc(C)cc2)oc2c(CC(=O)O)cccc2c1=O	0.9
COc1cccc(-c2oc3c(CC(=O)O)cccc3c(=O)c2OC)c1	0.7
CCOc1c(-c2ccccc2)oc2c(CC(=O)O)cccc2c1=O	0.9
CC(C)Oc1c(-c2ccccc2)oc2c(CC(=O)O)cccc2c1=O	0.7
O=C(O)Cc1cccc2c(=O)cc(-c3ccccc3)oc12 [MITOFLAXONE]	1
COc1c(-c2ccccc2Cl)oc2c(CC(=O)O)cccc2c1=O	0.9

Species on record: Mus musculus
Assay: Indirect antitumor effect was measured as cytotoxicity against murine macrophages; not detected
Format: functional
Details: not given
Method in brief: as §3

Compound	IC50
COc1c(-c2cccc(C(F)(F)F)c2)oc2c(CC(=O)O)cccc2c1=O	not detected

Test system: not listed separately
Assay: Potency ratio was determined against murine macrophages versus FAA (Flavone acetic acid)
Format: functional
Details: not given
Method in brief: as §2

Compound	Potency ratio
COc1c(-c2ccc(C)cc2)oc2c(CC(=O)O)cccc2c1=O	1.7
COc1c(-c2ccc(Cl)cc2)oc2c(CC(=O)O)cccc2c1=O	0.9
COc1cccc(-c2oc3c(CC(=O)O)cccc3c(=O)c2OC)c1	1.6
CCOc1c(-c2ccccc2)oc2c(CC(=O)O)cccc2c1=O	0.7
CC(C)Oc1c(-c2ccccc2)oc2c(CC(=O)O)cccc2c1=O	1.3
O=C(O)Cc1cccc2c(=O)cc(-c3ccccc3)oc12 [MITOFLAXONE]	1
COc1c(-c2ccccc2Cl)oc2c(CC(=O)O)cccc2c1=O	1

Test system: 2008
Assay: Direct cytotoxicity against the selected tumor cell line 2008 was determined especially on ovarian adenocarcinoma derived cells
Format: functional, cell-based
Details: Homo sapiens

Compound	IC50
O=C(O)Cc1cccc2c(=O)cc(-c3ccccc3)oc12 [MITOFLAXONE]	421 µM

Test system: LoVo
Assay: In vitro cytotoxicity against the selected tumor cell line LoVoS arising from human colon adenocarcinoma was determined
Format: functional, cell-based
Details: not given

Compound	IC50
COc1c(-c2ccc(C)cc2)oc2c(CC(=O)O)cccc2c1=O	632 µM
COc1cccc(-c2oc3c(CC(=O)O)cccc3c(=O)c2OC)c1	829 µM
CCOc1c(-c2ccccc2)oc2c(CC(=O)O)cccc2c1=O	611 µM
CC(C)Oc1c(-c2ccccc2)oc2c(CC(=O)O)cccc2c1=O	815 µM
O=C(O)Cc1cccc2c(=O)cc(-c3ccccc3)oc12 [MITOFLAXONE]	564 µM
COc1c(-c2ccccc2Cl)oc2c(CC(=O)O)cccc2c1=O	605 µM

Test system: C13
Assay: Direct cytotoxicity against the selected tumor cell line c13* was determined especially on ovarian adenocarcinoma derived cells; not detected
Format: functional, cell-based, Homo sapiens
Details: not given

Compound	IC50
COc1c(-c2cccc(C(F)(F)F)c2)oc2c(CC(=O)O)cccc2c1=O	not detected
COc1cccc(-c2oc3c(CC(=O)O)cccc3c(=O)c2OC)c1	not detected
CCOc1c(-c2ccccc2)oc2c(CC(=O)O)cccc2c1=O	not detected
CC(C)Oc1c(-c2ccccc2)oc2c(CC(=O)O)cccc2c1=O	not detected
COc1c(-c2ccccc2Cl)oc2c(CC(=O)O)cccc2c1=O	not detected

Test system: not listed separately
Assay: Indirect antitumor effect was measured as cytotoxicity with human monocytes pretreated with compounds
Format: functional
Details: not given
Method in brief: as §1

Compound	IC50
COc1c(-c2cccc(C(F)(F)F)c2)oc2c(CC(=O)O)cccc2c1=O	18.3 µM
COc1c(-c2ccc(Cl)cc2)oc2c(CC(=O)O)cccc2c1=O	105 µM

Test system: not listed separately
Assay: Potency ratio was determined against C13 cell line versus FAA (Flavone acetic acid)
Format: functional
Details: not given
Method in brief: as §4

Compound	Potency ratio
O=C(O)Cc1cccc2c(=O)cc(-c3ccccc3)oc12 [MITOFLAXONE]	1

Test system: LoVo
Assay: In vitro cytotoxicity against the selected tumor cell line LoVoR arising from human colon adenocarcinoma was determined; not detected
Format: functional, cell-based
Details: not given

Compound	IC50
COc1c(-c2ccc(Cl)cc2)oc2c(CC(=O)O)cccc2c1=O	not detected
CCOc1c(-c2ccccc2)oc2c(CC(=O)O)cccc2c1=O	not detected

Test system: not listed separately
Assay: Potency ratio was determined against 2008 cell line versus FAA (Flavone acetic acid)
Format: functional
Details: not given
Method in brief: as §4

Compound	Potency ratio
O=C(O)Cc1cccc2c(=O)cc(-c3ccccc3)oc12 [MITOFLAXONE]	1

Test system: C13
Assay: Direct cytotoxicity against the selected tumor cell line c13* was determined especially on ovarian adenocarcinoma derived cells
Format: functional, cell-based
Details: Homo sapiens

Compound	IC50
COc1c(-c2ccc(C)cc2)oc2c(CC(=O)O)cccc2c1=O	806 µM
COc1c(-c2ccc(Cl)cc2)oc2c(CC(=O)O)cccc2c1=O	350 µM
O=C(O)Cc1cccc2c(=O)cc(-c3ccccc3)oc12 [MITOFLAXONE]	233 µM

Source: ChEMBL document CHEMBL1145051, “Synthesis and biological evaluation of 3-alkoxy analogues of flavone-8-acetic acid” (J Med Chem, 2003)
